Experimental data reported in PubChem BioAssay.
Calls of active or inactive are those of the source.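 Rule for the calls: active = growth inhibition above 25% in both replicates, a cutoff set 3 SD above the mean; inconclusive = above 25% in only one replicate; inactive = the rest.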

Test: OD615 S. cerevisiae growth inhibition, permissive medium, pilot counter-assay, permissive growth control for S. cerevisiae lifespan shortening project (AID 705)
Conditions: OD615, 24 h, at 10 µM, active compounds read high
In short: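 assay system = Saccharomyces cerevisiae strain carrying genetically modified DeaD replicative-lifespan system | medium = SC raffinose/galactose permissive medium | dosing = 10 µM single dose, 0.25% DMSO | schedule = 24 h compound exposure at 30 °C after 4 h pre-growth | measured by = OD at 615 nm | read-out basis = growth inhibition from lowered OD615 after 24 h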

| SMILES | growth inhibition |
| --- | --- |
| Cc1ccc(S(=O)(=O)NCC(=O)N2CCOCC2)cc1 | -3.62% (inactive) |
| COc1ccc(Cl)cc1C(=O)Nc1cc(=O)n(C)c(=O)n1C | -16.1% (inactive) |
| CCc1noc2c1/C(=N\O)CC(c1ccccc1)C2 (stereo not given) | 0.555% (inactive) |
| CN(CC1CCCO1)S(=O)(=O)c1ccc(C(=O)Nc2nc(-c3ccccn3)cs2)cc1 (stereo not given) | -14.2% (inactive) |
| Cc1csc(NC(=O)C2CCCN(S(=O)(=O)c3cccnc3)C2)n1 (stereo not given) | -7.25% (inactive) |
| O=C(NCCn1ccc2ccccc21)c1ccc(S(=O)(=O)N2CCOCC2)cc1 | 3.54% (inactive) |
| COCCOC(=O)C1=C(C)NC(=O)NC1c1c(F)cccc1Cl (stereo not given) | -7.95% (inactive) |
| CN(CC(=O)NC1CCCc2ccccc21)S(=O)(=O)c1ccc2c(c1)c(=O)n(C)c(=O)n2C (stereo not given) | -9.17% (inactive) |
| Cc1ccc2oc(=O)c3cnn(CC(=O)NC4CCCCC4C)c3c2c1 (stereo not given) | -14% (inactive) |
| Cc1nc(-c2ccc(S(=O)(=O)N3CCCCCC3)cc2)cs1 | 10.7% (inactive) |
| FC(F)(F)C12CC(c3ccccc3)=NCCN1CCN2 (stereo not given) | -4.15% (inactive) |
| CCCCCN=C(C)c1c(O)c2ccccc2oc1=O | 1.51% (inactive) |
| CC1=C(C(=O)Nc2ccccc2C)C(c2ccccc2)NC(=O)N1 (stereo not given) | 0.05% (inactive) |
| C/C(=C1\SC(N2CCOCC2)=NC1=O)c1ccccc1 | -19.6% (inactive) |
| N#CC1=C(N)Oc2n[nH]c(-c3ccccc3)c2C1c1cccc(OC(=O)N2CCOCC2)c1 (stereo not given) | -12.4% (inactive) |
| Cn1c(Cn2c(=O)sc3ccccc32)nnc1SCC(=O)NC1CCCCC1 | -17% (inactive) |
| CCN1C(=O)CS/C1=N\c1nccs1 | 1.12% (inactive) |
| COc1ccc(CNC(=O)c2cc3c(C)nc4ccccc4c3o2)c(OC)c1 | -10.6% (inactive) |
| CCCC(=O)NCCCc1nc2ccccc2n1C | -3.69% (inactive) |
| CCCCn1c(CCC(=O)O)ccc1-c1cccs1 | 6.82% (inactive) |

| SMILES | growth inhibition |
| --- | --- |
| CCOc1ccc(N(CC(=O)NCCSc2ccccn2)S(C)(=O)=O)cc1 | 0.64% (inactive) |
| Cc1c(NS(=O)(=O)CC23CCC(CC2=O)C3(C)C)c(=O)n(-c2ccccc2)n1C (stereo not given) | 5.19% (inactive) |
| CCc1nnc(NC(=O)C2Cc3ccccc3C(=O)O2)s1 (stereo not given) | -13.9% (inactive) |
| COc1ccc(C2C(C(=O)NCCN3CCOCC3)c3ccccc3C(=O)N2C)cc1OC (stereo not given) | -2.92% (inactive) |
| CC1CCN(c2nnc(N3CCC(C)CC3)c3ccccc23)CC1 | -19.1% (inactive) |
| Cc1ccc(S(=O)(=O)N2CCN(C(=O)CN3CCCC3)C2)cc1 | -15.1% (inactive) |
| O=C(Nc1ccc(S(=O)(=O)N2CCOCC2)cc1)c1ccc(Cl)cc1 | -7.83% (inactive) |
| O=C(O)CCNc1cc2ccccc2cc1C(=O)O | -15.4% (inactive) |
| CCCn1c(C(O)c2ccc3c(c2)OCO3)nc2ccccc21 (stereo not given) | 1.37% (inactive) |
| CCc1ccc2c(c1)C(NC(C)=O)C(=O)N2CC (stereo not given) | -11.8% (inactive) |
| O=C(c1c(F)cccc1F)N1CCN(c2cccc(C(F)(F)F)c2)CC1 | -7.33% (inactive) |
| CCCn1c2ccccc2c2cc(C(=O)O)ccc21 | -20.7% (inactive) |
| O=S(=O)(NCCSc1nnc(-c2ccco2)n1-c1ccccc1)c1ccccc1 | -14.1% (inactive) |
| COc1ccc(Nc2ccc3c(c2)=NC2(CCCCC2)[N+]=3[O-])cc1 | -9.92% (inactive) |
| Cn1c(Cn2c(=O)sc3ccccc32)nnc1SCC(=O)NCc1ccccc1Cl | -7.92% (inactive) |
| O=C(Nc1cccnc1)c1ccccc1F | -7.93% (inactive) |
| CCOc1ccc2nc(N3CCC(C(=O)Nc4nnc(CC)s4)CC3)sc2c1 | -13.1% (inactive) |
| O=C1N(O)C2(C=CCCC2)/C(=N\O)C12CCCCC2 (stereo not given) | -11.1% (inactive) |
| O=C1CCCC2=C1C1(O)C(=O)c3ccccc3C1(O)O2 (stereo not given) | -7.89% (inactive) |
| CC1CCC(NC(=O)c2cc3c(=O)n(C)c4ccccc4c3n2C)CC1 (stereo not given) | -12.8% (inactive) |
